Bioassay records (PubChem BioAssay)
PMI activator = increases human mannose-6-phosphate isomerase activity. P34949. purified human PMI, coupled resazurin fluorescence, 20 min; active compounds read high; 1 = vehicle control, 0 substrate-free wells. activation factor at 20 µM. 190,000 tested, 0.005% active;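 active means activation factor of 2 or more at 20 µM, relative to plate controls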
PMI act satM6P = PMI (human) activation, high substrate | coupled PMI enzyme assay, resazurin fluorescence, 20 min; active compounds read high; 1 = untreated enzyme, 0 = substrate-free blank | activation factor at 20 µM | 190,000 tested, 0.34% active;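 active means activation factor of 2 or more at 20 µM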
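Test system: human PMI in coupled enzyme assay; Input: PMI at 15 ng/mL final; Medium: HEPES buffer, pH 7.4; Schedule: 20 min incubation at room temperature; Technique: resorufin fluorescence at Ex 544/Em 590 nm; Compound: 20 µM single dose; Probe or stimulus: Near-saturating mannose-6-phosphate, 1.0 mM.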
ABCB1 block = blocks JC-1 efflux by human ABCB1 transporter; inhibition, % at 6.6 µM; CCRF-Adr cells, flow cytometry; 190,000 tested, 0.067% active; P08183; in the data active means inhibition above about 40%;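 further: 0% = vehicle and 100% = reference inhibitor; higher value means more JC-1 retained so stronger ABCB1 efflux block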
ROMK mod = modulates human ROMK potassium channel activity; P48048; B-score at 10 µM; 130,000 tested, 2% active; Tet-inducible ROMK, thallium flux fluorescence; actives lie on both sides;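 active means signal ratio slope over the read window, or its plate-corrected B-score, at least 3 SD from the plate mean, either direction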;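 further: B-score of the F/F0 ratio slope over 7 to 12 s after thallium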
Target sequence (P48048 whole entry, looked up): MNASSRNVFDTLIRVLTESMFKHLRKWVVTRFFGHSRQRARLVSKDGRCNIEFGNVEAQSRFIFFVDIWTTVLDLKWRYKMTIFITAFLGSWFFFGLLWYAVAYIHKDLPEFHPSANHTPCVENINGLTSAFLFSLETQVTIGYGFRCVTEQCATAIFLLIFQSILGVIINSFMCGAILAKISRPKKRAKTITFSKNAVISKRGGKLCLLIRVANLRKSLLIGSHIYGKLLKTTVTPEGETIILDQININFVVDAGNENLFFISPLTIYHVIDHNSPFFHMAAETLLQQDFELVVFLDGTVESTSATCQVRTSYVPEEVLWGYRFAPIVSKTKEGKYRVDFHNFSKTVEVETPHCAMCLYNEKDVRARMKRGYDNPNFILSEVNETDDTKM
Cl transport mod = modulates chloride dependent transport by human KCC2. Q9H2X9. B-score of Tl+ flux slope (higher = more flux/activation; lower = inhibition) at 10 µM. KCC2 cells, thallium flux FluoZin-2 fluorescence. 190,000 tested, 2.2% active;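 active means thallium flux slope and its plate-corrected score both differing from the plate sample mean at a set confidence after two filtering rounds, in either direction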;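 further: slope of fluorescence scaled to starting intensity during 10 to 20 s after thallium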
ABCG2 inh = human ABCG2 inhibition, ABCB1 as counter-screen | Q9UNQ0 | IgMXP3 cells, JC-1 efflux, flow cytometry | inhibition, % at 6.6 µM | 190,000 tested, 0.1% active | AID 1325;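 active means inhibition above 80%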;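 further: 0% = DMSO and 100% = nicardipine control wells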
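material = IgMXP3 (ABCG2) plus far-red-tagged CCRF-Adr (ABCB1) cells | amount = 3 million cells/mL, equal mix of both lines | also added = JC-1 transporter substrate | dosing = one concentration, 6.6 µM final | schedule = 10 min at 25 °C | measured by = flow cytometric JC-1 green MFI at 530 nm | read-out basis = percent efflux inhibition, scaled nicardipine 100% to DMSO 0%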
Starred values were filed as active, the others as inactive; . = no result shown. Hits are enriched below; roughly 3.3% of the tested compounds scored in any of these assays.

SMILES	PMI activator	PMI act satM6P	ABCB1 block	ROMK mod	Cl transport mod	ABCG2 inh
Cc1ccc(S(=O)(=O)/N=C2/NC(=O)/C(=C\c3ccco3)S2)cc1	1.1	1.1	0	-0.47	0.22	3
Cc1ccc[n+](CC(=O)Nc2cc(C(F)(F)F)ccc2Cl)c1	1	1	0	.	0.056	-1
O=C(NC(=S)Nc1ccccc1N1CCOCC1)c1ccco1	0.8	0.8	0	.	18*	3
S=c1[nH]nc(-c2ccc(Br)o2)n1Cc1ccccc1	0.9	1	0	0.49	3.4*	-1
Cc1ccc(C(=O)NNC(=S)NC(=O)c2ccco2)cc1	1	1.1	0	3.6*	55*	2
O=C(NC(=S)N1CCN(c2ccc(Cl)cc2[N+](=O)[O-])CC1)c1cccs1	0.9	1	1	.	71*	16
Cc1ccccc1N=CC1=C(O)c2ccccc2C1=O	0.9	0.8	1	0.61	-0.058	21
O=C(C1CCC(Cn2c(=S)[nH]c3ccccc3c2=O)CC1)N1CCN(c2ccccc2)CC1 (centres undefined)	.	.	.	.	0.77	.
COc1ccc(CNCc2ccco2)cc1OCc1ccccc1	0.8	0.9	2	.	.	7
COc1ccc(-c2nnc(NC(=O)c3ccc(S(=O)(=O)N4COCC4(C)C)cc3)o2)cc1	1	1	0	.	8.2*	-1
CC(=O)Nc1nc(=S)ss1	0.7	0.9	0	.	.	-1
Cn1c(-c2ccccc2)n[nH]c1=S	.	.	.	.	0.15	.
COc1cccc(CN2CCNC(=O)C2CC(=O)NCc2cc(C(C)C)no2)c1 (centres undefined)	1	0.8	0	0.053	-0.024	0
CC1(C)Cc2c(sc3c4nnnn4c4nnnn4c23)CO1	1	0.9	0	0.032	-0.58	8
CCCCOc1ccc(Nc2cc(Cl)ccc2C(=O)O)cn1	.	.	.	3.1*	13*	.
COC(=O)C1=C(C(=O)OC)C(c2cc(Br)ccc2O)c2sc(=O)[nH]c2S1 (centres undefined)	0.8	0.7	.	0.82	-5.9*	2
O=C(NC(=S)Nc1ccc(S(=O)(=O)N2CCCCC2)cc1)c1ccccc1	1	1.1	0	2.8*	0.66	-1
COc1cccc(/C=N/Nc2ccc(S(=O)(=O)O)cc2)c1O	1.4	2.1*	0	-0.49	.	2
COc1ccc(C(=O)c2sc(NC(C)C)nc2N)cc1OC	1.1	1.1	1	-4.2*	.	30
C/C(=N\NC(=O)c1ccccc1)c1cccc(Br)c1	1.1	1	1	0.061	2	15
CCc1ccc(NC(=S)NNC(=O)c2ccccc2OC(F)F)cc1	1.1	1.1	0	.	18*	-1
CCOC(=O)C(C)On1c(-c2ccccc2)nc2ccc([N+](=O)[O-])cc21 (centres undefined)	1.6	2*	1	-1.3	-0.3	3
CCOC(=O)Cc1csc(NC(=O)C(NC(=O)C2CCCCC2)C(C)C)n1 (centres undefined)	1	1	1	-0.024	0.87	1
O=C(N/N=C1\CCCc2ccccc21)c1ccc([N+](=O)[O-])cc1	1.1	1.1	0	.	3.1*	0
CCn1c(=O)c([N+](=O)[O-])c(NCC2CCCO2)c2ccccc21 (centres undefined)	.	.	.	.	-0.74	.
SMILES	PMI activator	PMI act satM6P	ABCB1 block	ROMK mod	Cl transport mod	ABCG2 inh
Cc1ccc(-c2cc3ncc(C#N)c(N)n3n2)cc1	1.1	1	2	-0.017	0.044	24
CCCc1sc(N/N=C/c2ccccn2)nc1-c1ccc(F)cc1	1	1	-1	.	.	0
CCn1cc(C(=O)OCC(=O)c2cc(C)n(-c3ccccc3)c2C)c(=O)c2ccc(C)nc21	0.9	1	-1	-0.36	-0.78	-3
COCCNC(=O)/C(C#N)=C/c1ccc(O)c([N+](=O)[O-])c1	1	0.9	0	0.88	-0.4	5
Clc1ccc(CN(Cc2ccc(Cl)cc2)c2nn[nH]n2)cc1	1.1	1	0	0.32	-5.9*	1
CC1Cc2ccccc2N1C(=O)COC(=O)c1ccc(O)cc1 (centres undefined)	.	.	.	.	-3.2	.
Cc1cc(NC(=O)Cn2nc([N+](=O)[O-])c(Br)c2C)no1	0.9	0.9	0	-0.027	-0.45	1
O=C(NC(=S)NCC1CCCO1)c1ccccc1Br (centres undefined)	1	1	0	-0.93	2.5	-1
CCCCOC(=O)Nc1nc(C)c(C(=O)OCC)s1	0.9	0.9	0	.	0.38	27
